Reference: ChEMBL document CHEMBL1123757, “Selective thromboxane synthetase inhibitors and antihypertensive agents. New derivatives of 4-hydrazino-5H-pyridazino[4,5-b]indole, 4-hydrazinopyridazino[4,5-a]indole, and related compounds” (J Med Chem, 1987)

Tests used:
Rattus norvegicus [1] = assay: Percent fall in systolic blood pressure, directly measured on carotid (iv on the jugular vein) of spontaneously hypertensive rats at 1 mg/kg after 60 minutes; format: functional, Artery
Procedure, shortened: (§1)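 Anesthetized (sodium pentobarbital, 70 mg/kg) male and female Okamoto SHR, 8 weeks old, 300–350 g. Given iv into the jugular vein in normal saline. Arterial pressure and cardiac rhythm are recorded directly from the carotid by polygraph at set times after dosing. Each is expressed as percent change from the pre-dose control value.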

Rattus norvegicus [2] = assay: Antihypertensive activity in spontaneously hypertensive rats (SHR) measured by percentage fall in cardiac rhythm (CR) at 1 mg/kg administered intraperitoneally at 3 h; format: functional, Heart; conditions: route intraperitoneal
Procedure, shortened: (§2)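 Unanesthetized Okamoto-strain SHR, male and female, 8 weeks old, 300–350 g, systolic pressure ≥190 mmHg, heart rate 400–650 beats/min; five animals per dose. Given ip at 2.5 mL/kg, dissolved or suspended in normal saline or saline with 0.2% (carboxymethyl)cellulose and 1.0% Tween 80. Tail AP and CR recorded by mechanical transduction at set times; reported as percentage fall from control.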

Rattus norvegicus [3] = assay: Antihypertensive activity in spontaneously hypertensive rats (SHR) measured by percentage fall in cardiac rhythm (CR) at 25 mg/kg administered perorally at 3 h; format: functional, Heart; conditions: route oral
Procedure, shortened: (§3)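 Conscious SHR (Okamoto strain), 8 weeks old, male and female, 300–350 g, systolic BP ≥190 mmHg, CR 400–650 beats/min. Given ip or po at 2.5 mL/kg in normal saline or saline with 0.2% (carboxymethyl)cellulose and 1.0% Tween 80. Tail AP and CR recorded by mechanical transduction at 1, 3, 5 and 24 h, five animals per dose. Effect expressed as % fall versus control.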

Rattus norvegicus [4] = assay: Antihypertensive activity in spontaneously hypertensive rats (SHR) measured by percentage fall in cardiac rhythm (CR) at 5 mg/kg administered intraperitoneally at 5 h; format: functional, Heart; conditions: route intraperitoneal; procedure, shortened: as §3
Rattus norvegicus [5] = assay: Antihypertensive activity in spontaneously hypertensive rats (SHR) measured by percentage fall in arterial pressure (AP) at 5 mg/kg administered intraperitoneally at 5 h; format: functional, Artery; conditions: route intraperitoneal; procedure, shortened: as §2
Cavia porcellus [6] = assay: Ex vivo inhibition of platelet aggregation induced by ADP-II at 100 mg/kg; format: functional
Procedure, shortened: (§4)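 Fasted male or female guinea pigs (250–300 g, five per group) dosed orally in normal saline or saline with 0.2% (carboxymethyl)cellulose/1.0% Tween 80; controls given vehicle. Under ether, cardiac blood collected into 3.8% citrate. PRP adjusted to […] and aggregation induced by ADP (second wave) or AA, read by absorbance aggregometry. PGE2 and TXB2 measured by RIA.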

Rattus norvegicus [7] = assay: Antihypertensive activity in spontaneously hypertensive rats (SHR) measured by percentage fall in arterial pressure (AP) at 25 mg/kg administered intraperitoneally at 1 h; format: functional, Artery; conditions: route intraperitoneal; procedure, shortened: as §2
Rattus norvegicus [8] = assay: Percent increase in cardiac rhythm, directly measured on carotid (iv on the jugular vein) of spontaneously hypertensive rats at 1 mg/kg after 30 minutes; format: functional, Heart; procedure, shortened: as §1
Cavia porcellus [9] = assay: Ex vivo inhibition of platelet aggregation induced by AA at 100 mg/kg; format: functional; procedure, shortened: as §4
Homo sapiens [10] = species: Homo sapiens; assay: In vitro inhibition of platelet aggregation induced by adrenaline at 10e-5 M; format: functional
Procedure, shortened: (§5)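 Human venous blood anticoagulated with 3.8% sodium citrate (1:9). PRP from centrifugation at 800 rpm for 10 min at room temperature. Count adjusted with PPP to […]. Compound in saline with 10% ethylene glycol is added to PRP and incubated at 37 °C before the agonist. Agonists: ADP 2×10^-5 M, AA 0.6 mM, PGH2 2.8 μM, adrenaline 0.6 μM. Born absorbance aggregometry; n = 5.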

Rattus norvegicus [11] = assay: Antihypertensive activity in spontaneously hypertensive rats (SHR) measured by percentage fall in arterial pressure (AP) at 25 mg/kg administered intraperitoneally at 24 h; format: functional, Artery; conditions: route intraperitoneal; procedure, shortened: as §2
Rattus norvegicus [12] = assay: Percent increase in cardiac rhythm, directly measured on carotid (iv on the jugular vein) of spontaneously hypertensive rats at 1 mg/kg after 15 minutes; format: functional, Heart; procedure, shortened: as §1
Homo sapiens [13] = species: Homo sapiens; assay: In vitro inhibition of platelet aggregation induced by DD (PRP incubated for 5 minutes at 37 degree C) at 10e-5 M; format: functional; procedure, shortened: as §5
Cavia porcellus [14] = assay: Effect on thromboxane synthetase activity (ex vivo) at 100 mg/kg expressed as percent increase in PGE-2; format: functional; procedure, shortened: as §4
Rattus norvegicus [15] = assay: Antihypertensive activity in spontaneously hypertensive rats (SHR) measured by percentage fall in cardiac rhythm (CR) at 25 mg/kg administered perorally at 5 h; format: functional, Heart; conditions: route oral; procedure, shortened: as §3
Rattus norvegicus [16] = assay: Antihypertensive activity in spontaneously hypertensive rats (SHR) measured by percentage fall in cardiac rhythm (CR) at 25 mg/kg administered intraperitoneally at 1 h; format: functional, Heart; conditions: route intraperitoneal; procedure, shortened: as §2
[17] = Effect on thromboxane synthetase activity on in vitro platelet aggregation induced by AA at 10e -5 M expressed as percent increase in PGE-2; format: functional, Homo sapiens
Procedure, shortened: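 Human citrated PRP adjusted to 200 000 […], compound at 10^-5 M final in saline/10% ethylene glycol, incubated at 37 °C. Aggregation induced with arachidonic acid 0.6 mM and read by Born absorbance aggregometry. PGE2 and TXB2 in the aggregated samples measured by radioimmunoassay. n = 5.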

Rattus norvegicus [18] = assay: Antihypertensive activity in spontaneously hypertensive rats (SHR) measured by percentage fall in arterial pressure (AP) at 5 mg/kg administered intraperitoneally at 24 h; format: functional, Artery; conditions: route intraperitoneal; procedure, shortened: as §2
Rattus norvegicus [19] = assay: Percent fall in systolic blood pressure, directly measured on carotid (iv on the jugular vein) of spontaneously hypertensive rats at 1 mg/kg after 30 minutes; format: functional, Artery; procedure, shortened: as §1
Rattus norvegicus [20] = assay: Percent fall in systolic blood pressure, directly measured on carotid (iv on the jugular vein) of spontaneously hypertensive rats at 1 mg/kg after 15 minutes; format: functional, Artery; procedure, shortened: as §1
Rattus norvegicus [21] = assay: Antihypertensive activity in spontaneously hypertensive rats (SHR) measured by percentage fall in cardiac rhythm (CR) at 25 mg/kg administered intraperitoneally at 5 h; format: functional, Heart; conditions: route intraperitoneal; procedure, shortened: as §3
Homo sapiens [22] = species: Homo sapiens; assay: In vitro inhibition of platelet aggregation induced by ADP-II (PRP incubated for 60 minutes at 37 degree C) at 10e-5 M; format: functional; conditions: 1 h; procedure, shortened: as §5
Rattus norvegicus [23] = assay: Antihypertensive activity in spontaneously hypertensive rats (SHR) measured by percentage fall in cardiac rhythm (CR) at 5 mg/kg administered intraperitoneally at 1 h; format: functional, Heart; conditions: route intraperitoneal; procedure, shortened: as §3
Rattus norvegicus [24] = assay: Antihypertensive activity in spontaneously hypertensive rats (SHR) measured by percentage fall in arterial pressure (AP) at 1 mg/kg administered intraperitoneally at 1 h; format: functional, Artery; conditions: route intraperitoneal; procedure, shortened: as §2
Rattus norvegicus [25] = assay: Antihypertensive activity in spontaneously hypertensive rats (SHR) measured by percentage fall in arterial pressure (AP) at 25 mg/kg administered perorally at 24 h; format: functional, Artery; conditions: route oral
Procedure, shortened: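 Oral dosing at 2.5 mL/kg to unanesthetized male and female Okamoto-strain SHR (8 weeks old, 300–350 g, systolic pressure ≥190 mmHg, heart rate 400–650 beats/min), five per dose. Vehicle was normal saline or saline with 0.2% (carboxymethyl)cellulose and 1.0% Tween 80. AP measured on the tail by mechanical transduction at set times; expressed as percentage fall from control.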

Rattus norvegicus [26] = assay: Antihypertensive activity in spontaneously hypertensive rats (SHR) measured by percentage fall in cardiac rhythm (CR) at 1 mg/kg administered intraperitoneally at 1 h; format: functional, Heart; conditions: route intraperitoneal; procedure, shortened: as §2
Homo sapiens [27] = species: Homo sapiens; assay: In vitro inhibition of platelet aggregation induced by AA (PRP incubated for 60 minutes at 37 degree C) at 10e-5 M; format: functional; conditions: 1 h; procedure, shortened: as §5

**Q.** With `COc1ccc2[nH]c3c(NN)nncc3c2c1.Cl` as the molecule, how does the “Decrease in blood pressure” value (Rattus norvegicus [1]) read?
**A.** 60%

**Q.** And the “Decrease in CR” value (Rattus norvegicus [2])?
**A.** 8%

**Q.** And the “Decrease in CR” value (Rattus norvegicus [3])?
**A.** -14%

**Q.** What about the “Decrease in CR” value (Rattus norvegicus [4]) of the same molecule?
**A.** -6%

**Q.** What about the “Decrease in AP” value (Rattus norvegicus [5]) of the same molecule?
**A.** 26%

**Q.** What about the inhibition in vivo at 100 mg/kg (Cavia porcellus [6]) of the same molecule?
**A.** 100%

**Q.** What about the “Decrease in AP” value (Rattus norvegicus [7]) of the same molecule?
**A.** 58%

**Q.** What about the Increase (Rattus norvegicus [8]) of the same molecule?
**A.** 12%

**Q.** What about the inhibition in vivo at 100 mg/kg (Cavia porcellus [9]) of the same molecule?
**A.** 100%

**Q.** What about the inhibition at 10 µM (Homo sapiens [10]) of the same molecule?
**A.** 100%

**Q.** What about the “Decrease in AP” value (Rattus norvegicus [11]) of the same molecule?
**A.** 10%

**Q.** What about the Increase (Rattus norvegicus [12]) of the same molecule?
**A.** 11%

**Q.** What about the inhibition at 10 µM (Homo sapiens [13]) of the same molecule?
**A.** 100%

**Q.** What about the Increase (Cavia porcellus [14]) of the same molecule?
**A.** 35%

**Q.** And the “Decrease in CR” value (Rattus norvegicus [15])?
**A.** -14%

**Q.** And the “Decrease in CR” value (Rattus norvegicus [16])?
**A.** 22%

**Q.** What about the Increase [17] of the same molecule?
**A.** 47%

**Q.** And the “Decrease in AP” value (Rattus norvegicus [18])?
**A.** 9%

**Q.** What about the “Decrease in blood pressure” value (Rattus norvegicus [19]) of the same molecule?
**A.** 40%

**Q.** And the Decrease in blood pressure (Rattus norvegicus [20])?
**A.** 40%

**Q.** And the “Decrease in CR” value (Rattus norvegicus [21])?
**A.** 24%

**Q.** And the inhibition at 10 µM (Homo sapiens [22])?
**A.** 100%

**Q.** And the “Decrease in CR” value (Rattus norvegicus [23])?
**A.** -9%

**Q.** What about the “Decrease in AP” value (Rattus norvegicus [24]) of the same molecule?
**A.** 32%

**Q.** And the “Decrease in AP” value (Rattus norvegicus [25])?
**A.** 15%

**Q.** And the “Decrease in CR” value (Rattus norvegicus [26])?
**A.** 9%

**Q.** What about the inhibition at 10 µM (Homo sapiens [27]) of the same molecule?
**A.** 100%
